A short description of data set [1]: folding enthalpy; higher = less favourable; fluorescence melt of hairpins on a sequencing array, two-state fit. To be noted: sodium 0.088 M. Summed up: (§1)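 With Cy3 and quencher oligos annealed, library hairpins on a sequenced MiSeq flow cell were imaged for Cy3 fluorescence in 50 mM Na-HEPES pH 8.0, 25 mM NaCl, in 2.5 °C steps up to 60 °C. Melting temperature and folding enthalpy were derived from bootstrapped two-state fits of signals normalised to pre-quench Cy3 and to control constructs. Four replicates were combined by inverse variance, with fitted temperatures raised by 9.35 °C to match UV melts.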

The nature of data set [2]: melting temperature; fluorescence melt of hairpins on a sequencing array, two-state fit, raised by 9.35 °C to match UV melts. The note with it: sodium 0.088 M. The method in brief:
as §1

As to GAGCGGGGAAACCCGTTC ((.((((....)))).)), the folding enthalpy in data set [1] was -20.1 kcal/mol. The Tm in data set [2] stood at 53 °C.

With GAGCGTACGAAAGTACTC (((..(((....)))))), in data set [1], the folding enthalpy was -13.4 kcal/mol. Besides, the Tm in data set [2] came to 27 °C.

GAGCGTGGAAACGTGCTC ((((..(....)..)))): in data set [1], the folding enthalpy was -19.3 kcal/mol. Further, the Tm in data set [2] stood at 47.6 °C.

As to GAGCTACGAAAGTACCTC (((.(((....))).))), in data set [1], the folding enthalpy was -19 kcal/mol. Also, the Tm in data set [2] was found to be 30.6 °C.

As to GAGCTAGGAAACTAGCTC (((((((....))))))), the folding enthalpy in data set [1] is -37.9 kcal/mol. In addition, the Tm in data set [2] worked out at 62.4 °C.

For GAGCTCCGAAAGGAACTC (((.(((....))).))), in data set [1], the folding enthalpy was -27.5 kcal/mol. In data set [2], the Tm came out at 50.6 °C.

For the sequence GAGCTCCGAAAGGACCTC (((.(((....))).))), the folding enthalpy in data set [1] is -20.2 kcal/mol. Moreover, the Tm in data set [2] was 38.1 °C.

Take GAGCTCGGAAACGGGTTC ((.(.((....)).).)): in data set [1], the folding enthalpy is -14.2 kcal/mol. Further, the Tm in data set [2] is 42.3 °C.

On to GAGCTGGAAACAGCTC ((((((....)))))), for which, in data set [1], the folding enthalpy is -26 kcal/mol. Further, in data set [2], the Tm came to 67.6 °C.

Regarding GAGCTTGGAAACAGGCTC ((((.((....)).)))), the folding enthalpy in data set [1] is -45 kcal/mol. Further, in data set [2], the Tm is 49.3 °C.

Regarding GAGCTTGGAAACGAGCTC (((((.(....).))))), in data set [1], the folding enthalpy was -45.1 kcal/mol. Further, the Tm in data set [2] worked out at 53.4 °C.

GAGGAAGCGAAAGCTCTC (((..(((....)))))): the folding enthalpy in data set [1] is -13.7 kcal/mol. Also, the Tm in data set [2] stood at 35.4 °C.

Regarding GAGGACACGAAAGTGCTC (((..(((....)))))), the folding enthalpy in data set [1] was -14.4 kcal/mol. The Tm in data set [2] stood at 35.9 °C.

In the case of GAGGACCGAAAGGTACTC (((.(((....))).))), the folding enthalpy in data set [1] is -33.4 kcal/mol. In addition, the Tm in data set [2] worked out at 64.9 °C.

Take GAGGACCGAAAGGTGCTC (((.(((....))).))): in data set [1], the folding enthalpy was -32.2 kcal/mol. The Tm in data set [2] was found to be 60.4 °C.

As to GAGGACGAAAGTCACTC ((((((....))).))), in data set [1], the folding enthalpy is -17.9 kcal/mol. For the same sequence, the Tm in data set [2] amounted to 43.1 °C.

In the case of GAGGACGAAAGTCGCCTC ((((((....)))..))), the folding enthalpy in data set [1] was -14.9 kcal/mol. In data set [2], the Tm was 38.9 °C.

Take GAGGACGAAAGTCTCTC ((((((....))).))): in data set [1], the folding enthalpy was -18 kcal/mol. Also, the Tm in data set [2] amounted to 46.5 °C.

For GAGGACGAAAGTCTTCTC ((((((....)))..))), in data set [1], the folding enthalpy is -23 kcal/mol. Also, in data set [2], the Tm came out at 48 °C.

Consider GAGGACGGAAACATCCTC (((((.(....).))))), for which the folding enthalpy in data set [1] was -26.7 kcal/mol. The Tm in data set [2] came to 38.3 °C.

GAGGACGGAAACGCCCTC ((((.((....)).)))): the folding enthalpy in data set [1] was -47.2 kcal/mol. Moreover, in data set [2], the Tm was 51.7 °C.

Take GAGGAGGGAAACCTCTTC ((.((((....)))).)): the folding enthalpy in data set [1] is -27.7 kcal/mol. Further, in data set [2], the Tm turned out to be 47.8 °C.

On to GAGGATGAAAATCCTC ((((((....)))))), for which the folding enthalpy in data set [1] was -37 kcal/mol. Also, the Tm in data set [2] was found to be 54.7 °C.

Turning to GAGGATGGAAACACCCTC ((((.((....)).)))), the folding enthalpy in data set [1] is -32.6 kcal/mol. The Tm in data set [2] was found to be 38.1 °C.

As to GAGGCAACGAAAGTTCTC (((..(((....)))))), the folding enthalpy in data set [1] is -11.3 kcal/mol. In data set [2], the Tm was found to be 24.4 °C.

For GAGGCACGAAAGTGCTC (((.(((....)))))), in data set [1], the folding enthalpy is -9.34 kcal/mol. The Tm in data set [2] was determined as 45.9 °C.

Turning to GAGGCAGGAAACCGCCTC (((((.(....).))))), in data set [1], the folding enthalpy is -33.2 kcal/mol. Also, in data set [2], the Tm was 54.9 °C.

Turning to GAGGCCGAAAGGCAGCTC ((((((....)))..))), in data set [1], the folding enthalpy was -13.7 kcal/mol. In data set [2], the Tm was found to be 50.6 °C.

For the sequence GAGGCCGAAAGGCCCCTC ((((((....)))..))), the folding enthalpy in data set [1] was -9.61 kcal/mol. Also, the Tm in data set [2] is 49.7 °C.

Turning to GAGGCCGAAAGGCTACTC ((((((....)))..))), in data set [1], the folding enthalpy was -11.7 kcal/mol. The Tm in data set [2] was 42.9 °C.

In the case of GAGGCCGAAAGGCTGCTC ((((((....)))..))), the folding enthalpy in data set [1] is -12.1 kcal/mol. Also, in data set [2], the Tm was 45.9 °C.

For GAGGCCGGAAACGACCTC ((((.((....)).)))), the folding enthalpy in data set [1] was -44.9 kcal/mol. Moreover, the Tm in data set [2] is 52.9 °C.

Regarding GAGGCGGGAAACCACCTC ((((.((....)).)))), the folding enthalpy in data set [1] is -36.9 kcal/mol. Besides, in data set [2], the Tm amounted to 49.1 °C.

As to GAGGCGGGAAACCGCCCC (.(((((....))))).), in data set [1], the folding enthalpy was -7.11 kcal/mol. Besides, the Tm in data set [2] is 46.4 °C.

As for GAGGCTGCGAAAGCACTC (((..(((....)))))), the folding enthalpy in data set [1] is -11.2 kcal/mol. Moreover, the Tm in data set [2] turned out to be 34.3 °C.

Consider GAGGGACCGAAAGGTCTC (((..(((....)))))), for which the folding enthalpy in data set [1] is -11.6 kcal/mol. Also, the Tm in data set [2] was 38.3 °C.

Turning to GAGGGACGAAAGTCGCTC (((.(((....))).))), the folding enthalpy in data set [1] is -34.3 kcal/mol. The Tm in data set [2] worked out at 65.6 °C.

These data come from the array DNA melting data of Ke et al. (doi:10.1101/2024.01.08.574731).
